Screening data (PubChem)
Fh CTSL1 inh: Fasciola hepatica cathepsin L1 inhibitors, primary screen, counter-screen for PFM18AAP inhibitor project, biochemical, QFRET, fluorogenic peptide substrate; recombinant F. hepatica cathepsin L1, Z-Leu-Arg-MCA fluorescence; inhibition, % at 5.96 µM; 300,000 tested, 0.49% active; AID 1906, 2009;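 active = inhibition above the mean of all tested compounds plus 3 SD, set per screening campaign, cut at about 17% in these data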;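 also: 0% = plate median of test compound wells and 100% = 1 µM Z-Phe-Ala-diazomethylketone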
GSTO1 inh: inhibitors of recombinant GSTO1, primary screen, counter-screen for RBBP9 inhibitor project, biochemical, fluorescence polarization | 300,000 tested, 1.1% active | inhibition, % at 5.96 µM | activity-based probe fluorescence polarization | Glutathione S-transferase omega-1 (Homo sapiens), P78417;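 active = inhibition above the campaign mean inhibition plus 3 SD, cut at about 35% in these data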;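 also: 0% = GSTO1-1 with DMSO and 100% = wells lacking GSTO1-1 enzyme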
PAD4 inh: human PAD4 inhibitors, primary screen, biochemical, fluorescence polarization, 1536-well format | AID 485272, 2010 | 330,000 tested, 0.41% active | inhibition, % at 6.36 µM | Protein-arginine deiminase type-4 (Homo sapiens), Q9UM07 | recombinant PAD4, RCA probe fluorescence polarization;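 active = percent inhibition above a cutoff equal to the mean of all tested compounds plus 3 SD, cut at about 15% in these data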;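 also: 0% = PAD4 with RCA probe and DMSO and 100% = probe without PAD4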
Target sequence (Q9UM07 whole entry, looked up): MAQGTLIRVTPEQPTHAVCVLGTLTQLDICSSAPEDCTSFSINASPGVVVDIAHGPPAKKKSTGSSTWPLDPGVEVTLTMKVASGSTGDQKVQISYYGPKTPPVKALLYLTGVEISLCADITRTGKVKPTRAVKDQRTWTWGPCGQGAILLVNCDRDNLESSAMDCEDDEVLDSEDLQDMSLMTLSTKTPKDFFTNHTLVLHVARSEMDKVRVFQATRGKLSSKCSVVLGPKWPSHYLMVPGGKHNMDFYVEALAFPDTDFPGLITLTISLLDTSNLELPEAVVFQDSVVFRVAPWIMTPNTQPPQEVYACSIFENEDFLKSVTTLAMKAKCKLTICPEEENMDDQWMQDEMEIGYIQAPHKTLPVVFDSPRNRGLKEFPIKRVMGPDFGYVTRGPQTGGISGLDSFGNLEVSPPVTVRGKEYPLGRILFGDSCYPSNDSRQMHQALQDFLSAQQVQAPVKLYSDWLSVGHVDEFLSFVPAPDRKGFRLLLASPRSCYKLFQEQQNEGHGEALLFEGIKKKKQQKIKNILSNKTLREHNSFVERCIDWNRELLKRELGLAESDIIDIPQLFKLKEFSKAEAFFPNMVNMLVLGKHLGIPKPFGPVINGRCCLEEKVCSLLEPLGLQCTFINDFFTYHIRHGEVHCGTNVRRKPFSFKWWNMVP
PRMT1 FP inh: PRMT1 methyltransferase inhibitors, primary screen, biochemical, fluorescence polarization. Protein arginine N-methyltransferase 1 (Homo sapiens), Q99873. recombinant PRMT1, activity-based probe fluorescence polarization. inhibition, % at 2.79 µM. 370,000 tested, 1.3% active. AID 652257, 2013;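 active = inhibition above about 21% made by adding two undisclosed values, limit read from the data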
TDP2 inh: human TDP2 enzyme inhibitors, primary screen, biochemical, epi absorbance, recombinant enzyme; 370,000 tested, 0.34% active; inhibition, % at 12.8 µM; Tyrosyl-DNA phosphodiesterase 2 (Homo sapiens), O95551; T5PNP hydrolysis, p-nitrophenol absorbance 415 nm; AID 720702, 2013;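 active = inhibition above the mean of all tested compounds plus 3 SD, set per campaign, cut at about 25% in these data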;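 also: 0% = DMSO with enzyme and 100% = buffer with substrate but no TDP2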
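System: recombinant human TDP2 / Amount: 120 nM TDP2 per well / Also added: 5 mM T5PNP chromogenic substrate / Doses: 12.8 µM single point, 1% DMSO / Incubation: 2 h at 37 °C / Detection: p-Nitrophenol epi absorbance / Evaluation: % inhibition relative to enzyme-containing and enzyme-free wells / Repeats: singlicate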
Numbers without * were called inactive; nt = not tested or not shown. Shown are actives, neighbours in structure and some others; about 2.5% of the full set was active somewhere.

SMILES	Fh CTSL1 inh	GSTO1 inh	PAD4 inh	PRMT1 FP inh	TDP2 inh
O=C(CSc1ccc(-c2ccccn2)nn1)Nc1ccc(F)cc1F	-2	-2	0	0	-2
CCc1ccccc1NC(=O)CN(C)Cc1c(O)ccc2ccccc12	0	7	1	23*	-1
O=C(OC12CCCN(C1)/C(=C/c1ccc(Cl)cc1)C2)c1ccno1 (stereo unspecified)	nt	nt	nt	-1	3
CCCC1CCC2(CCCN2CCOC(=S)NCc2cccc(C)c2)CC1 (stereo unspecified)	nt	nt	nt	1	-4
Oc1ccc(O)c(Cc2nc3ccccc3s2)c1	-24	61*	-7	49*	4
CCCCCOc1ccc(/C=c2\sc3nc(=O)c(-c4ccccc4)nn3c2=O)cc1OC	-3	0	-7	3	3
Nn1c(SCC(=O)Nc2ccc(OCc3ccccc3)cc2)nnc1-c1cc(-c2ccccc2)n[nH]1	nt	nt	nt	-4	-5
COc1ccc(N2CCN(C(=O)c3ccc4c(c3)NC(=O)C(CSCc3ccccc3F)N4)CC2)cc1 (stereo unspecified)	nt	nt	nt	37*	2
CCc1nnn2c1Cn1c3ccccc3c(=O)n1[C@@H](C)C2	nt	nt	nt	1	0
O=C(NC(Cc1ccccc1)C(=O)O)/C(=C\c1ccco1)NC(=O)c1ccccc1Br (stereo unspecified)	5	3	0	24*	-11
O=C1/C(=C/Nc2ccc3c(c2)OCO3)CCc2ccccc21	0	14	0	23*	3
O=C1[C@@H](CCc2ccccc2)[C@@H]2c3ccccc3C=NN2[C@@H]2c3ccccc3C=NN12	nt	nt	nt	-5	4
CCCCCCC(=O)n1ccc2ccc(-c3ccc4ccn(Cc5ccc(OC)cc5)c4c3)cc21	nt	nt	nt	4	9
C#CCOCCOCCOCCNc1nc(N2CCN(C(=O)[C@H]([C@@H](C)CC)n3cc([C@@H](N)CC(C)C)nn3)CC2)nc(N2CCN(C(=O)[C@H]([C@@H](C)CC)n3cc([C@@H](N)CC(C)C)nn3)CC2)n1	25*	8	3	-2	-3
Cc1c(C(=O)NNc2cc(=O)n(C)c(=O)n2C)cccc1[N+](=O)[O-]	0	1	2	23*	-1
O=C(Cn1ncc2c1-c1ccccc1OC2)N(Cc1ccco1)C1CCCCC1	62*	-6	-2	1	0
CCNC(=O)N(C)[C@H]1C[C@H]2c3[nH]c4cccc(-c5ccc6c(c5)OCO6)c4c3CCN2C[C@H]1[C@H](C)O	nt	nt	nt	3	-7
CCCN(C)C1CN(Cc2cn(CCCOC)nn2)S(=O)(=O)C1 (stereo unspecified)	nt	nt	nt	23*	9
N/C(CCS(=O)(=O)c1ccc(Cl)cc1)=N\OC(=O)c1ccccc1Cl	25*	-3	0	0	-2
CCOC(=O)N1CCN(C(=O)Cc2ccc(Cl)cc2)CC1	2	-3	-1	0	1
Cc1ccc(NC(=O)COn2nnc3ccc(S(=O)(=O)N(C)C)cc32)cc1F	4	36*	2	0	-12
CCN1C(=O)c2ccccc2S(=O)c2ccc(C(=O)NCc3ccccn3)cc21 (stereo unspecified)	1	37*	4	-2	4
Fc1ccccc1-c1n[nH]c(=S)n1/N=C/c1c[nH]c2ccccc12	7	-7	0	24*	-10
O=C(NC1CC1)C1Nc2ccc(OC(F)(F)F)cc2C2C=CCC12 (stereo unspecified)	3	-3	1	22*	8
O=C(NCc1cccs1)C1CCC(CNS(=O)(=O)c2cccc3cccnc23)CC1 (stereo unspecified)	nt	nt	nt	9	3
SMILES	Fh CTSL1 inh	GSTO1 inh	PAD4 inh	PRMT1 FP inh	TDP2 inh
O=[N+]([O-])c1cccc(C2=Nn3c(nnc3-c3ccccc3)SC2)c1	nt	nt	nt	-2	4
CCN(CC)S(=O)(=O)c1cccc(C(=O)N/N=C/c2cccc(O)c2O)c1	1	43*	-12	10	-15
Cc1ccc(N2CC(=O)Nc3c(sc4nc(C)cc(C)c34)C2=O)cc1	29*	2	0	-1	6
O=C(NCCc1ccccc1)OCc1cn(Cc2ccccc2C(F)(F)F)nn1	nt	nt	nt	0	-3
O=C1/C(=C/c2ccc(N3CCOCC3)o2)SC(=Nc2ccccc2)N1CCc1c[nH]c2ccccc12	18*	-4	-9	nt	nt
O=C(O)c1ccc(N/N=C/c2ccc(-c3ccc(Br)cc3)o2)cc1	2	18	-2	8	-16
CC(C)OC(=O)CN1C(=O)S/C(=C/c2ccc(N3CCCCC3)o2)C1=O	17*	-7	0	16	-10
CC(=O)Nc1cc(-c2cccc(NS(C)(=O)=O)c2)cn2c(-c3cccc(C(F)(F)F)c3)cnc12	nt	nt	nt	4	-3
Cc1cc(C)cc(C(=O)OCCN(C)C2CN(Cc3cn(Cc4ccccc4F)nn3)S(=O)(=O)C2)c1 (stereo unspecified)	nt	nt	nt	-2	1
CCOc1ccccc1NC(=S)/C(=C(\[O-])c1ccc2c(c1)OCCO2)[n+]1ccc(CC)cc1	0	7	0	7	6
COc1cccc(NC(=O)C2C3C=CC(O3)C2C(=O)O)c1 (stereo unspecified)	2	5	0	-1	2
Cc1ccn2c(=O)nc(SCC(=O)N3CCCC3)nc2c1	17*	6	4	3	5
COc1ccc(C(=O)c2sc3nc(C)cc(-c4cccs4)c3c2N)cc1	nt	nt	nt	6	-5
CC1(C)CC(=O)C(CC(=O)Nc2ccc(S(N)(=O)=O)cc2)=C(O)C1	-1	-2	-5	2	1
CN=C(Nc1cc(C)nn1CCC#N)c1ccccc1	0	0	-2	-5	8
CCN(C(=O)/C=C/c1ccc(OC)cc1)C1CCS(=O)(=O)C1 (stereo unspecified)	-3	0	-2	1	7
O=C1c2cc(O)c(O)cc2S(=O)(=O)C1c1ccccc1 (stereo unspecified)	-6	17	1	24*	-15
COc1cccc(C2Nc3c(F)cc(Br)cc3C3C=CCC32)c1OC (stereo unspecified)	-5	3	-2	-3	9
CC(=O)OC1=C(O)C(=O)c2ccccc2C1=O	-1	59*	-3	nt	nt
CCCCC(=O)NC(=O)NC(c1ccccc1)c1ccccc1	33*	-12	3	1	-17
Cc1ccc(/C=C/C(=O)NCc2ccccn2)o1	4	-1	-2	21*	-3
CCN=C1S/C(=C\c2ccc(Sc3ccc(Cl)cc3)o2)C(=O)N1CC	4	6	-3	-1	-3
